Where two headings read alike, the source gives them in different places.
Experiments:
[1] = system: models of head and neck SCC; details: cited from earlier work
[2] = system: patients with locally advanced unresectable or metastatic, relapsed and/or refractory nonhematological malignancies; assay: Phase I dose escalation: MTD / DLT determination; assay type: in vivo, human
Procedure, shortened: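 I.v. test compound started at 0.45 mg/kg weekly in 28-day cycles (1 h infusion). Accelerated titration used single-patient cohorts with 100% increments up to 3.6 mg/kg, then 3 + 3 cohorts above 3.6 mg/kg. Schedule 2: weekly, 4 h infusion (minimum 2 h). Schedule 3: days 1, 4, 8 (later also 11, 15) of 21-day cycles, ≥4 h infusion, ≥6 h for doses >9.6 mg/kg. MTD/RP2D derived from DLTs.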

[3] = target: ERK1/2 kinase; details: read-out: enzymatic IC50; cited from earlier work
[4] = system: patients with locally advanced unresectable or metastatic, relapsed and/or refractory nonhematological malignancies; assay: Phase I clinical activity; assay type: in vivo, human
Procedure, shortened: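 Open-label multicenter dose escalation in adults with MAPK-altered or 11q-AMP solid tumors. The test compound was given i.v. on three schedules: weekly per 28-day cycle at 0.45-5.4 mg/kg (1-2 h infusion) or 4.8-9.6 mg/kg (4 h); or on days 1, 4, 8 (±11, 15) per 21-day cycle at 3.6-11.3 mg/kg. Investigator assessed response by RECIST v1.1. Evaluable patients had ≥1 dose plus baseline and ≥1 post-treatment tumor assessment.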

[5] = target: human ether-a-go-go-related gene (hERG) potassium channel (Homo sapiens, UniProt Q12809); assay: hERG potassium channel inhibition; assay type: biochemical
human ether-a-go-go-related gene (hERG) potassium channel, sequence (Q12809 whole entry): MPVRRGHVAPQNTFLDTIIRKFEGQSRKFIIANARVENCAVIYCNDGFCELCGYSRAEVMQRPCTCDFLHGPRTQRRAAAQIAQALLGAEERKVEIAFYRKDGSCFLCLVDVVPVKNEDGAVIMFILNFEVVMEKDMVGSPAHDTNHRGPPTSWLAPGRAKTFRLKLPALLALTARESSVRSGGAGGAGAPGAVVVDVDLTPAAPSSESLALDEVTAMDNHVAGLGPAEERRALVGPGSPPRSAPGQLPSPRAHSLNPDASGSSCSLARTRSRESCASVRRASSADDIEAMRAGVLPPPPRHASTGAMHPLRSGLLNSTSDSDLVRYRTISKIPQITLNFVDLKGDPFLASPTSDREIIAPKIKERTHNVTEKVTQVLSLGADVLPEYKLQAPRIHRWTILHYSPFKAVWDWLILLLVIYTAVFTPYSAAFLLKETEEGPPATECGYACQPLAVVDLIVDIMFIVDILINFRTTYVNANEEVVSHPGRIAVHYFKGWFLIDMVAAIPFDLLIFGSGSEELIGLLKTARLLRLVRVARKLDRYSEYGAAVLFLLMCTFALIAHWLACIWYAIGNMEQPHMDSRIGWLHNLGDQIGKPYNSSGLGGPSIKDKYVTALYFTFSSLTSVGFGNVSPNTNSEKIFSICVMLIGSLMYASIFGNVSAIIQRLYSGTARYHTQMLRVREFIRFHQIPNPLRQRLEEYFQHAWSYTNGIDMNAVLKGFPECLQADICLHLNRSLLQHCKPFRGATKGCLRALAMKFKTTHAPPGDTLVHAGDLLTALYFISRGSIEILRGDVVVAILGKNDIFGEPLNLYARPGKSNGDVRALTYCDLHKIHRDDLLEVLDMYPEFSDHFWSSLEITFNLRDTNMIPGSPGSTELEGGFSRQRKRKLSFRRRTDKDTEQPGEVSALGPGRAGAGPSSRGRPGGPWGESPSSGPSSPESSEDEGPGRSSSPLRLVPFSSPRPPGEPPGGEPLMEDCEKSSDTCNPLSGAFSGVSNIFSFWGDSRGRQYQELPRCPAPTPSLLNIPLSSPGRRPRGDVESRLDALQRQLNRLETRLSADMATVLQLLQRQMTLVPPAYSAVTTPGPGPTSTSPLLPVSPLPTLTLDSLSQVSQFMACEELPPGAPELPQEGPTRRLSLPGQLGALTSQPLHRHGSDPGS

[6] = Phase I plasma pharmacokinetics; assay type: in vivo, human
[7] = system: patient-derived xenograft (PDX) models of esophageal squamous cell carcinoma; details: cited from earlier work
[8] = system: ERK1/2; details: cell lines; cited from earlier work
[9] = 11q13-amplified (11q-AMP) PDX models of esophageal SCC
[10] = 11q13WT PDX models of esophageal SCC

O=C1Nc2cc3[nH]nc(-c4ccncc4)c3cc2CN1Cc1ccccc1 [KO-947]
antitumor response ([1]; 11q-AMP models of head and neck cancer): Complete responses and tumor regression | overall response rate ([1]; mouse models of head and neck SCC with 11q-AMP): 56% | overall response rate ([1]; mouse models of head and neck SCC, 11q13WT): 9% | recommended dose (RP2D) ([2]; i.v. days 1, 4, 8, 11, and 15 every 21 days, ≥4-hour infusion): 8.5 mg/kg | patients who experienced DLTs ([2]; schedule 1 cohort 5, 5.4 mg/kg, grade 3 QTc prolongation and grade 3 retinopathy): 2/6 | DLTs ([2]; schedule 1 cohorts 1-4 (0.45-3.6 mg/kg), six patients): no DLTs | maximum administered dose ([2]; schedule 2, once weekly, 28-day cycle, 4-hour infusion): 9.6 mg/kg | DLTs ([2]; schedule 2 cohort 9 (9.6 mg/kg), two patients of six): DLT of QTc prolongation | DLTs ([2]; schedule 2 cohorts 5-8 (4.8-7.2 mg/kg)): no DLTs | maximum administered dose ([2]; schedule 3, 21-day cycle): 11.3 mg/kg | DLTs ([2]; schedule 3 cohort 3, 6.4 mg/kg): One DLT of hypotension | DLTs ([2]; schedule 3 cohort 4 (8.5 mg/kg, n = 3)): No DLTs | DLTs ([2]; schedule 3 cohort 5 (11.3 mg/kg), one patient of six): DLT of an infusion-related reaction | DLTs ([2]; schedule 3 cohorts 1 or 2 (3.6-4.8 mg/kg), six patients): no DLTs | IC50 [3]: 10 nM | best overall response ([4]; all schedules): stable disease | complete or partial responses ([4]; all schedules): No complete or partial responses | patients discontinued owing to disease progression ([4]; schedule 3): 67% | stable disease as best overall response ([4]; schedule 3): 37% | stable disease as best overall response ([4]; schedules 1 and 2): 15% | IC50 [5]: 4.4 µM | mean free Cmax relative to hERG IC50 ([5]; overall study): about one-tenth | plasma concentration ([6]; 11.3 mg/kg, cohort 5 of schedule 3, 6-hour infusion, held for ∼4 hours): ~3600 ng/mL | dose proportionality of exposure, slope ([6]; after a single dose, noncompartmental analysis): 1.2 | accumulation ([6]; all dosing schedules): None to minimal accumulation | half-life ([6]; human, plasma, intravenous): 390 to 1440 min | half-life ([6]; human, plasma, intravenous, 3.6 mg/kg): ~399 min | Cmax ([6]; human, plasma, intravenous, 3.6 mg/kg, highest Cmax, 1-hour infusion): 3630 ng/mL | Vd ([6]; in vivo): moderate | plasma CL ([6]; in vivo): moderate | time at which Cmax was achieved (near the end of the infusion) ([6]; schedules 2 and 3): ~4 h | disease control rate [7, 9]: 77% | overall response rate [7, 9]: 51% | disease control rate [7, 10]: 21% | overall response rate [7, 10]: 3% | inhibition of signaling following washout [8]: > 4 h

Source: article PMC11904481 (ESMO Open, 2025)
